Laboratory results taken from ChEMBL document CHEMBL1131460, “2-substituted (2SR)-2-amino-2-((1SR,2SR)-2-carboxycycloprop-1-yl)glycines as potent and selective antagonists of group II metabotropic glutamate receptors. 2. Effects of aromatic substitution, pharmacological characterization, and bioavailability” (J Med Chem, 1998).

Columns and labels:
Rattus norvegicus [1] = experiment: Area under curve was evaluated in rat brain when administered intraperitoneally at a dose of 10 mg/kg for 4 or 6 hours; format: ADME, organism-based; parameters: dose 10 mg/kg, route intraperitoneal; settings: in vivo, ip
Rattus norvegicus [2] = experiment: Area under curve was evaluated in rat brain when administered intravenously at a dose of 10 mg/kg for 4 or 6 hours; format: ADME, organism-based; parameters: dose 10 mg/kg, route intravenous; settings: in vivo, iv
Rattus norvegicus [3] = experiment: Area under curve was evaluated in rat plasma when administered intravenously at a dose of 10 mg/kg for 4 or 6 hours; format: ADME, organism-based; parameters: dose 10 mg/kg, route intravenous; settings: in vivo, iv
Method in brief: (§1)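 Male Fischer 344 rats were dosed at 10 mg/kg iv, 10 mg/kg ip, or 10 or 100 mg/kg po, with five rats per route and dose. One rat was sampled for blood and brain at each time: 0.25, 0.5, 1, 2 and 4 h after iv/ip, and 0.5, 1, 2, 4 and 6 h after po. Plasma and brain homogenates were derivatized, extracted and quantified by negative-ion chemical ionization GCMS (LOQ 100 pg/mL plasma, 1 ng/g brain).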

Rattus norvegicus [4] = experiment: Area under curve was evaluated in rat plasma when administered intravenously at a dose of 10 mg/kg for infinite hours; format: ADME, organism-based; parameters: time infinity, dose 10 mg/kg, route intravenous; settings: in vivo, iv; method in brief: as §1
Rattus norvegicus [5] = experiment: Area under curve was evaluated in rat plasma when administered perorally at a dose of 100 mg/kg for 4 or 6 hours; format: ADME, organism-based; parameters: dose 100 mg/kg, route oral; settings: in vivo, po; method in brief: as §1
Rattus norvegicus [6] = experiment: Area under curve was evaluated in rat plasma when administered perorally at a dose of 100 mg/kg for infinite hours; format: ADME, organism-based; parameters: time infinity, dose 100 mg/kg, route oral; settings: in vivo, po; method in brief: as §1
Rattus norvegicus [7] = experiment: Area under curve was evaluated in rat plasma when administered perorally at a dose of 10 mg/kg for infinite hours; format: ADME, organism-based; parameters: time infinity, dose 10 mg/kg, route oral; settings: in vivo, po; method in brief: as §1
[8] = Maximum concentration achieved in rat plasma when administered perorally at a dose of 10 mg/kg; format: ADME, organism-based; parameters: dose 10 mg/kg, route oral; settings: po
Method in brief: (§2)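 Male Fischer 344 rats dosed iv or ip at 10 mg/kg, or orally at 10 or 100 mg/kg; five rats per route and dose. Blood and brain taken from one rat per time point (0.25, 0.5, 1, 2, 4 h after iv/ip; 0.5, 1, 2, 4, 6 h after po). Plasma and brain homogenates derivatized, extracted, assayed by negative-ion chemical ionization GCMS (LOQ 100 pg/mL plasma, 1 ng/g brain).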

Rattus norvegicus [9] = experiment: Bioavailability was evaluated in rat plasma when administered intravenously at a dose of 10 mg/kg; <Tr>; format: ADME, organism-based; settings: in vivo, iv
[10] = Bioavailability in rat (dose 10 mg/kg p.o.); format: ADME, organism-based; settings: in vivo, po
[11] = Maximum concentration achieved in rat brain when administered intraperitoneally at a dose of 10 mg/kg; format: ADME, organism-based; parameters: dose 10 mg/kg, route intraperitoneal; settings: ip; method in brief: as §2
[12] = Maximum concentration achieved in rat brain when administered perorally at a dose of 100 mg/kg; format: ADME, organism-based; parameters: dose 100 mg/kg, route oral; settings: po; method in brief: as §2
[13] = Brain concentration after 0.5 hr at a dose of 10 mg/kg when administered perorally; settings: po
[14] = Brain concentration after 1 hr at a dose of 100 mg/kg when administered perorally; settings: po
[15] = Brain concentration after 1 hr at a dose of 10 mg/kg when administered intraperitoneally; settings: ip
[16] = Brain concentration after 1 hr at a dose of 10 mg/kg when administered perorally; settings: po
[17] = Brain concentration after 2 hr at a dose of 10 mg/kg when administered intravenously; settings: iv
[18] = Brain concentration after 2 hr at a dose of 10 mg/kg when administered perorally; settings: po
[19] = Brain concentration after 4 hr at a dose of 10 mg/kg when administered perorally; settings: po
[20] = Maximum concentration achieved in rat plasma when administered intravenously at a dose of 10 mg/kg; format: ADME, organism-based; parameters: dose 10 mg/kg, route intravenous; settings: iv; method in brief: as §2
[21] = Brain concentration after 2 hr at a dose of 100 mg/kg when administered perorally; settings: po
[22] = Brain concentration after 2 hr at a dose of 10 mg/kg when administered intraperitoneally; settings: ip
[23] = Brain concentration after 0.5 h at a dose of 100 mg/kg when administered perorally; settings: po
[24] = Brain concentration after 0.5 h at a dose of 10 mg/kg when administered intraperitoneally; settings: ip
[25] = Brain concentration after 0.5 hr at a dose of 10 mg/kg when administered intravenously; settings: iv
[26] = Clearance rate in rat plasma when administered intravenously at a dose of 10 mg/kg; format: ADME, organism-based; parameters: dose 10 mg/kg, route intravenous; settings: iv, read-out: Clp (converted); method in brief: as §1
[27] = Plasma concentration after 0.5 hr at a dose of 10 mg/kg when administered intravenously; settings: iv
[28] = Plasma concentration after 0.5 hr at a dose of 10 mg/kg when administered perorally; settings: po
[29] = Plasma concentration after 2 hr at a dose of 10 mg/kg when administered intraperitoneally; settings: ip
[30] = Plasma concentration after 2 hr at a dose of 10 mg/kg when administered intravenously; settings: iv
[31] = Plasma concentration after 2 hr at a dose of 100 mg/kg when administered perorally; settings: po
[32] = Plasma concentration after 4 hr at a dose of 10 mg/kg when administered intraperitoneally; settings: ip
[33] = Plasma concentration after 4 hr at a dose of 10 mg/kg when administered intravenously; settings: iv
[34] = Plasma concentration after 4 hr at a dose of 10 mg/kg when administered perorally; settings: po
[35] = Plasma concentration after 4 hr at a dose of 100 mg/kg when administered perorally; settings: po
[36] = Time of maximum concentration achieved in rat brain when administered intravenously at a dose of 10 mg/kg; format: ADME, organism-based; parameters: dose 10 mg/kg, route intravenous; settings: iv; method in brief: as §2
[37] = Time of maximum concentration achieved in rat brain when administered perorally at a dose of 10 mg/kg; format: ADME, organism-based; parameters: dose 10 mg/kg, route oral; settings: po; method in brief: as §2
[38] = Time of maximum concentration achieved in rat plasma when administered perorally at a dose of 100 mg/kg; format: ADME, organism-based; parameters: dose 100 mg/kg, route oral; settings: po; method in brief: as §2
[39] = Time of maximum concentration achieved in rat plasma when administered perorally at a dose of 10 mg/kg; format: ADME, organism-based; parameters: dose 10 mg/kg, route oral; settings: po; method in brief: as §2
[40] = Half-life in rat plasma when administered perorally at a dose of 10 mg/kg; format: ADME, organism-based; parameters: dose 10 mg/kg, route oral; settings: po; method in brief: as §1
[41] = Half-life in rat brain when administered intraperitoneally at a dose of 10 mg/kg; format: ADME, organism-based; parameters: dose 10 mg/kg, route intraperitoneal; settings: ip
[42] = Half-life in rat plasma when administered intraperitoneally at a dose of 10 mg/kg; format: ADME, organism-based; parameters: dose 10 mg/kg, route intraperitoneal; settings: ip; method in brief: as §1
[43] = Half-life in rat brain when administered intravenously at a dose of 10 mg/kg; format: ADME, organism-based; parameters: dose 10 mg/kg, route intravenous; settings: iv
[44] = Time of maximum concentration achieved in rat brain when administered intraperitoneally at a dose of 10 mg/kg; format: ADME, organism-based; parameters: dose 10 mg/kg, route intraperitoneal; settings: ip; method in brief: as §2
[45] = Half-life in rat plasma when administered perorally at a dose of 100 mg/kg; format: ADME, organism-based; parameters: dose 100 mg/kg, route oral; settings: po; method in brief: as §2
[46] = Plasma concentration after 6 hr at a dose of 100 mg/kg when administered perorally; settings: po
[47] = Maximum concentration achieved in rat plasma when administered perorally at a dose of 100 mg/kg; format: ADME, organism-based; parameters: dose 100 mg/kg, route oral; settings: po; method in brief: as §2
in vivo [48] = settings: brain, iv, 10 mg/kg
in vivo [49] = settings: brain, ip, 10 mg/kg
in vivo [50] = settings: brain, iv, 10 mg/kg; remark: listed apart in the source
in vivo [51] = settings: plasma, iv, 10 mg/kg

AUC (Rattus norvegicus [1]): 774 ng·h/mL
AUC (Rattus norvegicus [2]): 701 ng·h/mL
AUC (Rattus norvegicus [3]): 8370 ng·h/mL
AUC (Rattus norvegicus [4]): 8400 ng·h/mL
AUC (Rattus norvegicus [5]): 1380 ng·h/mL
AUC (Rattus norvegicus [6]): 1660 ng·h/mL
AUC (Rattus norvegicus [7]): 284 ng·h/mL
Cmax [8]: 64.1 ng/mL
Bioavailabiility (Rattus norvegicus [9]): <Tr>
F [10]: 2%
bioavailability [10]: 3.4%
Cmax [11]: 246 ng/g
Cmax [12]: 30 ng/g
concentration at 0.5 h [13]: 1.7 ng/g
concentration at 1 h [14]: 16.4 ng/g
concentration at 1 h [15]: 235 ng/g
concentration at 1 h [16]: 2.1 ng/g
concentration at 2 h [17]: 177 ng/g
concentration at 2 h [18]: 3 ng/g
concentration at 4 h [19]: 7.4 ng/g
Cmax [20]: 12000 ng/mL
concentration at 2 h [21]: 23.9 ng/g
concentration at 2 h [22]: 202 ng/g
concentration at 0.5 h [23]: 5.1 ng/g
concentration at 0.5 h [24]: 246 ng/g
concentration at 0.5 h [25]: 243 ng/g
clearance [26]: 19.8 mL/min/kg
concentration at 0.5 h [27]: 5970 ng/mL
concentration at 0.5 h [28]: 64.1 ng/mL
concentration at 2 h [29]: 1120 ng/mL
concentration at 2 h [30]: 845 ng/mL
concentration at 2 h [31]: 420 ng/mL
concentration at 4 h [32]: 39.9 ng/mL
concentration at 4 h [33]: 35.9 ng/mL
concentration at 4 h [34]: 28.3 ng/mL
concentration at 4 h [35]: 95.5 ng/mL
Tmax [36]: 0.5 h
Tmax [37]: 4 h
Tmax [38]: 1 h
Tmax [39]: 0.5 h
half-life [40]: 2.64 h
half-life [41]: 4.75 h
half-life [42]: 0.44 h
half-life [43]: 5.43 h
Tmax [44]: 0.5 h
half-life [45]: 1.94 h
concentration at 6 h [46]: 102 ng/mL
Cmax [47]: 475 ng/mL
concentration at 1 h (in vivo [48]): 188 ng/g
concentration at 0.25 h (in vivo [49]): 211 ng/g
concentration at 0.25 h (in vivo [50]): 234 ng/g
concentration at 0.25 h (in vivo [51]): 12000 ng/mL
SMILES: N[C@](CC1c2ccccc2Oc2ccccc21)(C(=O)O)[C@H]1C[C@@H]1C(=O)O
